Measurements published in ChEMBL document CHEMBL4196093, “Small-Molecule Activator of UNC-51-Like Kinase 1 (ULK1) That Induces Cytoprotective Autophagy for Parkinson's Disease Treatment” (J Med Chem, 2018).

Tests used:
[1] = target: T1, Serine/threonine-protein kinase ULK1 (Homo sapiens) (UniProt O75385); test: Induction of human recombinant N-terminal GST tagged-ULK1 (1 to 649 residues) kinase activity expressed in baculovirus infected insect Sf9 cells at 100 nM using MBP as substrate after 60 mins by ADP-glo assay relative to control
T1 sequence (whole entry): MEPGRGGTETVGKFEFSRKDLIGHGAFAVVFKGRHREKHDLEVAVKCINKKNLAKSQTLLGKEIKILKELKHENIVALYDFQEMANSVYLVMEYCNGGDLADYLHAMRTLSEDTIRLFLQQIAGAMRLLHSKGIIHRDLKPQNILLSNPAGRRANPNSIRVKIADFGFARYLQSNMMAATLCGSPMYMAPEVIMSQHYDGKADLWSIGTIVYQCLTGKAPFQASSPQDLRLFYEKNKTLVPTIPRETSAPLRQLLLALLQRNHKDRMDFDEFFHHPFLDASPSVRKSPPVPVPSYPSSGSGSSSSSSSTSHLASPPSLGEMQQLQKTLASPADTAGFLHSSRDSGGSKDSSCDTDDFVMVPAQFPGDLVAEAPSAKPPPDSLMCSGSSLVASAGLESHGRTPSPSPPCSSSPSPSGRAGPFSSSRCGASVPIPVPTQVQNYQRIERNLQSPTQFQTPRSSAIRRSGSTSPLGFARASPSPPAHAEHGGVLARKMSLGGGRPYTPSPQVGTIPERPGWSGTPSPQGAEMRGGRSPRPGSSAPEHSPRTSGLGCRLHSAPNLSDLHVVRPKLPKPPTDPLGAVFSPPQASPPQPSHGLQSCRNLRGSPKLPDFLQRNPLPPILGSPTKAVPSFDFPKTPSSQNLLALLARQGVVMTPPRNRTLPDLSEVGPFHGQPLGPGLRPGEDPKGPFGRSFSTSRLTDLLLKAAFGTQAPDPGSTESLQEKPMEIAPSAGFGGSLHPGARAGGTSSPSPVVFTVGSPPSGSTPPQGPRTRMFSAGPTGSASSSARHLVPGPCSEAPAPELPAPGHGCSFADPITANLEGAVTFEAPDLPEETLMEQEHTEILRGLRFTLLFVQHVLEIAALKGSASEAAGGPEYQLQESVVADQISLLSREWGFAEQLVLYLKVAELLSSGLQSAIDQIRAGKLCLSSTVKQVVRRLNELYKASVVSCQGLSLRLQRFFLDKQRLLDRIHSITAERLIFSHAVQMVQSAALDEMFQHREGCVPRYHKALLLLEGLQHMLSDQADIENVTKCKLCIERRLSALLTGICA
Procedure, shortened: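 Recombinant human ULK1 (10 ng) with MBP (0.1 µg/µl)/10 µM ATP and compound at 100 nM in 40 mM Tris pH 7.5, 20 mM MgCl2, 50 µM DTT, 0.1 mg/ml BSA. Incubated 60 min at room temperature; ADP-Glo luminescence read. Three independent experiments, mean ± SEM.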

[2] = target: T1, Serine/threonine-protein kinase ULK1 (Homo sapiens); test: Induction of ULK1-mediated autophagy in human SH-SY5Y cells at 1 uM after 6 hrs by MDC-staining based flow cytometric analysis relative to control; format: cell-based
Procedure, shortened: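 Autophagy scored as percentage of MDC-positive SH-SY5Y cells by flow cytometry after 1 µM compound; mean ± SEM.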

Row | SMILES | Activity [1] [%] | Activity [2] [%]
1 | O=C(Nc1cccc(Cl)c1)N[C@@H](C(=O)Nc1cc(F)ccc1F)c1ccccc1 | 159 | 24.7
2 | O=C(Nc1cccc(Br)c1)[C@H](NC(=S)Nc1cc(C(F)(F)F)cc(C(F)(F)F)c1)c1ccccc1 | 217 | 39.6
3 | O=C(Nc1ccc(F)cc1F)[C@H](NCCc1ccc(O)cc1)c1ccccc1 | 198 | 32.1
4 | Cc1ccccc1NC(=O)[C@H](NC(=O)Nc1ccccc1Cl)c1ccccc1 | 30.4 | 36.8
5 | O=C(Nc1ccc(F)cc1F)[C@H](NCCc1cccc2ccccc12)c1ccccc1 | 168 | 26.2
6 | Cc1ccccc1NC(=O)[C@H](NC(=O)Nc1c(C)cccc1C)c1ccccc1 | 149 | 24.2
7 | COc1ccc(CCNC(=O)N[C@@H](C(=O)Nc2ccccc2Cl)c2ccccc2)cc1OC | 152 | 27.9
8 | O=C(Nc1ccc(C(F)(F)F)cc1)N[C@@H](C(=O)Nc1cccc(Br)c1)c1ccccc1 | 179 | 33.6
9 | C[C@@H](NC(=O)[C@H](NC(=S)Nc1ccccc1)c1ccccc1)c1ccccc1 | 169 | 32.2
10 | Cc1ccc(NC(=O)N[C@@H](C(=O)Nc2cccc(Br)c2)c2ccccc2)cc1 | 147 | 25.4
11 | COc1ccc(N2CCN(CC(OC(=O)c3cccc(C(F)(F)F)c3)c3ccccc3)CC2)cc1 (centres undefined) | 162 | 11.6
12 | C[C@@H](NC(=O)[C@H](NC(=O)Nc1ccc(C(F)(F)F)cc1)c1ccccc1)c1ccccc1 | 209 | 38.3
13 | C[C@@H](NC(=O)[C@H](NC(=O)Nc1ccccc1Cl)c1ccccc1)c1ccccc1 | 158 | 19.3
14 | COc1ccc(NC(=O)N[C@@H](C(=O)Nc2ccccc2C)c2ccccc2)cc1 | 158 | 30.4
15 | O=C(Nc1ccc(F)cc1F)[C@H](NCCc1ccc(Br)cc1)c1ccccc1 | 171 | 28.2
16 | COc1ccc(C(=O)OC(CN2CCN(c3ccc(OC)cc3)CC2)c2ccccc2)cc1 (centres undefined) | 155 | 11.2
17 | Cc1ccccc1NC(=O)[C@H](NCCc1ccc(O)cc1)c1ccccc1 | 158 | 21
18 | Cc1ccccc1NC(=O)[C@H](NC(=O)Nc1ccc(C(F)(F)F)cc1)c1ccccc1 | 183 | 38.4
19 | COc1ccc(CC(=O)OC(CN2CCN(C)CC2)c2ccccc2)cc1OC (centres undefined) | 139 | 6.22

Row | SMILES | Activity [1] [%] | Activity [2] [%]
20 | O=C(Nc1ccc(F)cc1F)[C@H](NCCc1cccc(F)c1)c1ccccc1 | 161 | 23.4
21 | CN1CCN(CC(OC(=O)c2ccccc2F)c2ccccc2)CC1 (centres undefined) | 149 | 6.56
22 | Cc1ccccc1NC(=O)[C@H](NC(=S)Nc1ccccc1)c1ccccc1 | 179 | 36.2
23 | COc1ccc(CCNC(=S)N[C@@H](C(=O)Nc2ccccc2)c2ccccc2)cc1OC | 170 | 36.7
24 | COc1ccc(CCNC(=O)N[C@@H](C(=O)Nc2cccc(Cl)c2)c2ccccc2)cc1OC | 168 | 31.1
25 | Cc1cccc(C)c1NC(=O)N[C@@H](C(=O)N[C@H](C)c1ccccc1)c1ccccc1 | 144 | 16.2
26 | COc1ccc(N2CCN(CC(OC(=O)c3cccc(Cl)c3)c3ccccc3)CC2)cc1 (centres undefined) | 163 | 13.4
27 | CN1CCN(CC(OC(=O)c2ccccc2)c2ccccc2)CC1 (centres undefined) | 156 | 9.59
28 | COc1ccc(NC(=O)[C@H](NC(=O)NCCc2ccc(OC)c(OC)c2)c2ccccc2)cc1 | 141 | 21.1
29 | CN1CCN(CC(OC(=O)c2ccc3ncccc3c2)c2ccccc2)CC1 (centres undefined) | 181 | 12.5
30 | Cc1cccc(C)c1NC(=O)N[C@@H](C(=O)Nc1cccc(Br)c1)c1ccccc1 | 155 | 27.1
31 | O=C(Nc1ccccc1Cl)N[C@@H](C(=O)Nc1cc(F)ccc1F)c1ccccc1 | 144 | 19.6
32 | COc1ccc(CCNC(=O)N[C@@H](C(=O)Nc2c(C)cccc2C)c2ccccc2)cc1OC | 144 | 23.2
33 | Cc1ccc(NC(=O)N[C@@H](C(=O)Nc2cc(F)ccc2F)c2ccccc2)cc1 | 153 | 24
34 | COc1ccc(CCN[C@@H](C(=O)Nc2ccc(F)cc2F)c2ccccc2)cc1OC | 151 | 22.4
35 | CN1CCN(CC(OC(=O)c2cccc(Br)c2)c2ccccc2)CC1 (centres undefined) | 159 | 11.4
36 | COc1ccc(CCNC(=O)N[C@@H](C(=O)Nc2ccc(C(F)(F)F)cc2)c2ccccc2)cc1OC | 163 | 33.5
37 | O=C(Nc1cccc(Cl)c1)N[C@@H](C(=O)Nc1cccc(Br)c1)c1ccccc1 | 152 | 24.1

Next, values leading:

Row | Activity [1] [%] | Activity [2] [%] | SMILES
38 | 174 | 31.4 | O=C(Nc1ccc(F)cc1F)[C@H](NCCc1ccc(Cl)c(Cl)c1)c1ccccc1
39 | 143 | 13.5 | Cc1ccccc1NC(=O)[C@H](NCCc1ccc(N(C)C)cc1)c1ccccc1
40 | 151 | 10 | CN1CCN(CC(OC(=O)c2ccccc2C(F)(F)F)c2ccccc2)CC1 (centres undefined)
41 | 152 | 11.8 | COc1ccc(N2CCN(CC(OC(=O)c3ccccc3F)c3ccccc3)CC2)cc1 (centres undefined)
42 | 148 | 20.6 | COc1cccc(CCN[C@@H](C(=O)Nc2ccc(F)cc2F)c2ccccc2)c1
43 | 148 | 16.6 | Cc1ccc(NC(=O)N[C@@H](C(=O)N[C@H](C)c2ccccc2)c2ccccc2)cc1
44 | 148 | 24.3 | COc1ccc(CCNC(=O)N[C@@H](C(=O)Nc2ccc(C)cc2)c2ccccc2)cc1OC
45 | 168 | 11.1 | COc1ccc(N2CCN(CC(OC(=O)c3ccc(F)cc3)c3ccccc3)CC2)cc1 (centres undefined)
46 | 142 | 16.6 | Cc1ccccc1NC(=O)[C@H](NCCc1ccc([N+](=O)[O-])cc1)c1ccccc1
47 | 150 | 11.8 | COc1ccc(N2CCN(CC(OC(=O)c3ccc(Cl)cc3Cl)c3ccccc3)CC2)cc1 (centres undefined)
48 | 150 | 24.6 | O=C(Nc1cccc2ccccc12)N[C@@H](C(=O)Nc1cccc(Br)c1)c1ccccc1
49 | 197 | 39.4 | O=C(Nc1cc(F)ccc1F)[C@H](NC(=S)Nc1ccccc1)c1ccccc1
50 | 169 | 22.7 | C[C@@H](NC(=O)[C@H](NC(=O)Nc1cccc(Cl)c1)c1ccccc1)c1ccccc1
51 | 147 | 24.9 | Cc1cccc(C)c1NC(=O)N[C@@H](C(=O)Nc1cc(F)ccc1F)c1ccccc1
52 | 176 | 32.9 | O=C(Nc1cccc(Br)c1)[C@H](NC(=S)Nc1ccccc1)c1ccccc1
53 | 178 | 32.9 | C[C@@H](NC(=O)[C@H](NC(=S)Nc1cc(C(F)(F)F)cc(C(F)(F)F)c1)c1ccccc1)c1ccccc1
54 | 151 | 22.3 | O=C(Nc1cccc2ccccc12)N[C@@H](C(=O)Nc1cc(F)ccc1F)c1ccccc1
55 | 161 | 26.3 | O=C(Nc1ccccc1Cl)N[C@@H](C(=O)Nc1cccc(Br)c1)c1ccccc1
56 | 140 | 16.2 | COc1cccc(CCN[C@@H](C(=O)Nc2ccccc2C)c2ccccc2)c1
57 | 157 | 28.6 | COc1ccc(NC(=O)N[C@@H](C(=O)Nc2cccc(Br)c2)c2ccccc2)cc1
58 | 156 | 27.4 | Cc1ccccc1NC(=O)[C@H](NC(=O)Nc1cccc(Cl)c1)c1ccccc1
59 | 137 | 11 | Cc1ccccc1NC(=O)[C@H](NCCc1cccc2ccccc12)c1ccccc1
60 | 153 | 30.9 | COc1ccc(NC(=O)N[C@@H](C(=O)N[C@H](C)c2cc(F)ccc2F)c2ccccc2)cc1
61 | 141 | 8.56 | COc1ccc(N2CCN(CC(OC(=O)c3cccc(C)c3)c3ccccc3)CC2)cc1 (centres undefined)
62 | 164 | 24.5 | Cc1ccccc1NC(=O)[C@H](NCCc1ccc(F)cc1)c1ccccc1
